The test system of one data set is A549 cells. Briefly: WST-8 cell proliferation. Particulars: read-out: CC50 (A549); cell viability, A549 cells, 48 h.
The subject of data set [1] is ZIKV. Nature of the data set: Viral titer reduction assay, ZIKV in A549 cells. It counts as cell-based, Zika virus. The essentials: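 ZIKV infection of human A549 lung carcinoma cells with test compound over a dose range. Virus titre reduction measured, run in triplicate. EC50 obtained by nonlinear regression fit of the dose–response curve.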
The next data set relates to DENV2. Nature of the data set: Viral plaque reduction assay, DENV2 in A549 cells. It counts as cell-based. Particulars: read-out: EC50-DN2 (A549).
The test system of the next data set is MBP-NS3 I25A. Particulars: I25A vs WT.
Data set [2] relates to ZIKV. Briefly: qRT-PCR of viral RNA from ZIKV-infected A549 cells. It counts as cell-based, Zika virus.
Another data set in a line: WST-8 cell proliferation. To be noted: human.
Another data set concerns ZIKV NS3. Briefly: Western blot of ZIKV NS3 and polyprotein precursor in infected A549 cells. It counts as cell-based, Zika virus. To be noted: A549, MOI 0.1, 48 h. The essentials:
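Preseeded A549 cells were treated with a dose series of test compound or DMSO and infected with ZIKV at MOI 0.1. At 48 h post-infection, cells were washed, harvested, given protease inhibitor cocktail and lysed in SDS-PAGE loading buffer (95 °C, 10 min). Blots were probed with anti-ZIKV NS3 and anti-GAPDH. PP and NS3 band intensities were normalised to GAPDH, N = 3.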

Another data set has as its target MBP-NS3 H60A (Dengue virus type 2, UniProt P29990, H1535A). It counts as binding, DENV2. Particulars: H60A vs WT.
The target in a further data set is viral NS3 protease (Dengue virus type 2, UniProt P29990). Briefly: Protein thermal shift assay. It counts as binding. To be noted: PTSA.
Data set [3] relates to ZIKV. Nature of the data set: ZIKV inhibition in human neural progenitor cells. It counts as cell-based, Zika virus. Particulars: human iPSC-derived neural progenitor cells, IFA and qRT-PCR.
For the next data set, the target named is MBP-NS3 Y23A (Dengue virus type 2, UniProt P29990, Y1498A). It counts as binding, DENV2. Particulars: Y23A vs WT.
In data set [4] the test system is ZIKV. Nature of the data set: Time of addition experiment, ZIKV titer by plaque forming assay. It counts as cell-based, Zika virus. Particulars: 0.75 μM added at time points postinfection, titers at 48 h.
Data set [5] is described as follows: Repeated oral dosing toxicity in mice. It counts as in vivo, mouse. Particulars: repeated oral dosing 40 mg/kg/day for 7 days, N = 6.
Data set [6] has as its system ZIKV. Briefly: ZIKV infection of 3D mini-brain organoids. It counts as cell-based, Zika virus. To be noted: 1.5 μM.
The test system of data set [7] is ZIKV. Briefly: Immunofluorescence assay. It counts as cell-based, Zika virus. Particulars: IFA, anti-E 4G2, A549 cells. The essentials: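 ZIKV-infected cells treated with test compound or DMSO. Viral E protein detected with mouse monoclonal pan-flavivirus anti-E 4G2 and a DyLight 488 goat anti-mouse IgG secondary. Nuclei counterstained with Hoechst.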
The next data set has as its target MBP-NS3 L58A (Dengue virus type 2, UniProt P29990, L1533A). Briefly: SPR binding to MBP-NS3 mutant L58A. Further details: species or system DENV2. Particulars: L58A vs WT.
The next data set concerns the target MBP-NS3 F46A (Dengue virus type 2, UniProt P29990, F1521A). It counts as binding, DENV2. To be noted: F46A vs WT.
The subject of the next data set is 3D organoids. Nature of the data set: Toxicity on 3D mini-brain organoids. It counts as cell-based, human. To be noted: 1.5 μM.
In a further data set the target is DENV2 NS2B–NS3 protease (Dengue virus type 2, UniProt P29990). Briefly: NS2B–NS3 protease inhibition assay. It counts as biochemical.
Data set [8] concerns ZIKV. Briefly: ZIKV viremia mouse model. It counts as in vivo, Zika virus. To be noted: data not shown.
Another data set concerns DENV2 replicon. Nature of the data set: DENV2 replicon assay. Particulars: Dengue virus, DENV2, BHK-21, 48 h, read-out: EC50-DN2 (DENV2 replicon cell line). It counts as cell-based.
[9] abbreviates: read-out: EC50-ZK (A549), virus production, A549 cells.
Setting [10] is: virus production, A549 cells, 48 h postinfection.
[11] abbreviates: Zika virus, A549, read-out: EC50-ZK (A549).

The record followed here is PMC7559020 (ACS infectious diseases, 2020).

The structures appear in SMILES notation. Where two headings read alike, the source gives them in different places.

As for `Nc1ccc(NC(=O)c2cc(Cl)ccc2O)c(Cl)c1` [HJC0129], the cytotoxic concentration (CC50) in the data set on A549 cells came to 176 µM. Also, the EC50 in the data set with ZIKV [1] (setting [9]) and in the data set with DENV2 (setting [10]) was greater than 30 µM each time.
On to `CC(=O)Nc1ccc(NC(=O)c2cc(Cl)ccc2O)c(Cl)c1` [HJC0140], for which the 50% effective concentration (EC50) in the data set on ZIKV [1] (setting [9]) and with DENV2 (setting [10]) was greater than 30 µM each time.
`O=C(Nc1ccc2c(c1)S(=O)(=O)C=C2)c1cc(Cl)ccc1O` [HJC0149]: the half-maximal cytotoxic concentration (CC50) in the data set on A549 cells turned out to be 241 µM. Moreover, the EC50 is 1.1 µM in the data set on ZIKV [1] (setting [9]) and 0.9 µM in the data set with DENV2 (setting [10]).
Consider `NCCCOc1ccc(Cl)cc1C(=O)Nc1ccc([N+](=O)[O-])cc1Cl` [HJC0308], for which the cytotoxic concentration (CC50) in the data set with A549 cells was 17.7 µM. Further, the EC50 came to 6.2 µM with ZIKV [1] (setting [9]) and 1.4 µM in the data set on DENV2 (setting [10]).
The like results for `CN1CCN(CCOc2ccc(Cl)cc2C(=O)Nc2ccc([N+](=O)[O-])cc2Cl)CC1` [HJC0365] were, in that order, 177 µM, 6 µM and 6.4 µM.
The like results for `CN1CCC(Oc2ccc(Cl)cc2C(=O)Nc2ccc([N+](=O)[O-])cc2Cl)CC1` [HJC0381] were, in that order, 91.1 µM, 3.9 µM and 1.2 µM.
Consider `NCCCCOc1ccc(Cl)cc1C(=O)Nc1ccc([N+](=O)[O-])cc1Cl` [HJC0431], for which the cytotoxic concentration (CC50) with A549 cells was 28.4 µM. Besides, the EC50 in the data set on ZIKV [1] (setting [9]) was determined as 0.36 µM; in the data set on DENV2 (setting [10]), 2.2 µM.
For the compound `O=C(Nc1ccc([N+](=O)[O-])cc1Cl)c1cccc([N+](=O)[O-])c1O` [JMX0207, N-(2-Chloro-4-nitrophenyl)-2-hydroxy-3-nitrobenzamide], the “reduction of binding affinity by mutation” value with MBP-NS3 I25A and on MBP-NS3 H60A was 2- to 3 fold each time. For the same compound, in the data set with ZIKV [2], the “ZIKV RNA copy number” value is recorded as “significantly reduced the ZIKV RNA copy number in a dose-dependent manner”. The compound also showed a cytotoxic concentration (CC50) at 48 h in the data set “WST-8 cell proliferation” of 31.9 µM. In the data set with ZIKV NS3, the “high MW protein (unprocessed viral polyprotein precursor, PP)” value is reported as “dose-dependent increase”. The “viral NS3 protein production” value with ZIKV NS3 is reported as “dose-dependent reduction”. On viral NS3 protease, the “increase in Tm of the viral protein” value was determined as 0.75 °C. The “ZIKV protein expression and RNA synthesis in HNPCs” value in the data set on ZIKV [3] was “effectively inhibited”. For the same compound, the “effect of mutation on binding affinity” value on MBP-NS3 Y23A and at MBP-NS3 F46A was “do not have any effect” each time. Also, the “reduction of ZIKV titer by time of addition” value in the data set on ZIKV [4] is reported as “equally effective in reducing ZIKV titer even at 24 h postinfection”. Moreover, in [5], the signs of toxicity entry was “did not display any sign of toxicity”. The “ZIKV production from 3D organoids” value with ZIKV [6] (PFU assay, 5 dpi) is given as “significantly inhibited”. In addition, in the data set with ZIKV [6] (ZIKV PRVABC59, anti-E 4G2), the “protection of organoid slices from ZIKV infection (immunostaining)” value was “nearly completely protected the organoids from ZIKV infection”. The “ZIKV infection in the 3D organoid” value with ZIKV [6] (ZIKV-Venus, MOI 1, fluorescence imaging 7 dpi, vs DMSO) is reported as “completely abolished ZIKV infection”. Besides, the EC50 in the data set on ZIKV [1] (setting [11]) came out at 0.3 µM; in the data set on DENV2 (Dengue virus, DENV2, A549, 48 h) it was 0.31 µM. In the data set with ZIKV [7], the ZIKV antigen production result is reported as “greatly reduced ZIKV antigen production”. Also, the “effect of mutation on binding” value on MBP-NS3 L58A is “abolished the binding”. Moreover, the “toxic effect on 3D organoids” value with 3D organoids is “did not have any toxic effect”.
Compound `O=C(Nc1ccc([N+](=O)[O-])cc1Cl)c1cc(Cl)ccc1O` [Niclosamide, reference compound] had a 50% inhibitory concentration (IC50) at DENV2 NS2B–NS3 protease of 21.6 µM. Also, in the data set on ZIKV [8], the “in vivo antiviral efficacy toward ZIKV” value is “did not show appreciable in vivo antiviral efficacy”. Besides, the half-maximal effective concentration (EC50) with DENV2 replicon amounted to 2 µM; with ZIKV [1] (setting [11]), 0.48 µM.
